Reference: ChEMBL document CHEMBL5058577, “EUbOPEN Chemogenomics Library 2 (Multiplex)” (2022)

Tested on: HEK-293T
Assay: Multiplex assay against HEK293T
Type: toxicity, cell-based
Conditions: human
How it was run: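 Live cells were stained at seeding with Hoechst33342, BioTracker Green Microtubule Cytoskeleton Dye, MitoTracker Red and Annexin V Alexa Fluor 680, then imaged on a CQ1 microscope at 37°C and 5% CO2 after compound addition. CellPathfinder machine-learning gating split cells into Hoechst high-intensity objects or normal cells. Normal cells were split into healthy, pyknosed or fragmented nuclei, and pyknosed cells into mitotic or apoptotic. Tubulin, mitochondrial-mass and membrane-permeability phenotypes are per cents of healthy-nucleus cells.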

[1] = 12 h, 1 µM, compound concentration 1 uM, replicate 1
[2] = 12 h, 1 µM, compound concentration 1 uM, replicate 2
[3] = 12 h, 10 µM, compound concentration 10 uM, replicate 1
[4] = 12 h, 10 µM, compound concentration 10 uM, replicate 2
[5] = 24 h, 1 µM, compound concentration 1 uM, replicate 1
[6] = 24 h, 1 µM, compound concentration 1 uM, replicate 2
[7] = 24 h, 10 µM, compound concentration 10 uM, replicate 1
[8] = 24 h, 10 µM, compound concentration 10 uM, replicate 2
[9] = 48 h, 1 µM, compound concentration 1 uM, replicate 1
[10] = 48 h, 1 µM, compound concentration 1 uM, replicate 2
[11] = 48 h, 10 µM, compound concentration 10 uM, replicate 1
[12] = 48 h, 10 µM, compound concentration 10 uM, replicate 2

SMILES: Cl.Cl.OCCOCCN1CCN(C(c2ccccc2)c2ccc(Cl)cc2)CC1 (stereo not drawn) [HYDROXYZINE HYDROCHLORIDE]
- Population Apoptotic (%) [1]: 34%
- Population Fragmented Nuclei (%) [1]: 7%
- Population Healthy Nuclei (%) [1]: 79%
- Population Hoechst High Intensity Objects (%) [1]: 6%
- Population Membrane Permeable-Phenotype (%) [1]: 0%
- Population Mitochondria Different-Phenotype (%) [1]: 48%
- Population Mitotic Cells (%) [1]: 66%
- Population Normal (%) [1]: 93%
- Population Pyknosed Nuclei (%) [1]: 13%
- Population Tubulin-Different-Phenotype (%) [1]: 24%
- Total Cell Count [1]: 394
- Population Apoptotic (%) [2]: 70%
- Population Fragmented Nuclei (%) [2]: 5%
- Population Healthy Nuclei (%) [2]: 84%
- Population Hoechst High Intensity Objects (%) [2]: 9%
- Population Mitochondria Different-Phenotype (%) [2]: 58%
- Population Mitotic Cells (%) [2]: 29%
- Population Normal (%) [2]: 90%
- Population Pyknosed Nuclei (%) [2]: 9%
- Population Tubulin-Different-Phenotype (%) [2]: 28%
- Total Cell Count [2]: 362
- Population Apoptotic (%) [3]: 49%
- Population Fragmented Nuclei (%) [3]: 8%
- Population Healthy Nuclei (%) [3]: 71%
- Population Hoechst High Intensity Objects (%) [3]: 11%
- Population Membrane Permeable-Phenotype (%) [3]: 0%
- Population Mitochondria Different-Phenotype (%) [3]: 71%
- Population Mitotic Cells (%) [3]: 50%
- Population Normal (%) [3]: 88%
- Population Pyknosed Nuclei (%) [3]: 19%
- Population Tubulin-Different-Phenotype (%) [3]: 65%
- Total Cell Count [3]: 354
- Population Apoptotic (%) [4]: 68%
- Population Fragmented Nuclei (%) [4]: 6%
- Population Healthy Nuclei (%) [4]: 73%
- Population Hoechst High Intensity Objects (%) [4]: 19%
- Population Membrane Permeable-Phenotype (%) [4]: 1%
- Population Mitochondria Different-Phenotype (%) [4]: 83%
- Population Mitotic Cells (%) [4]: 31%
- Population Normal (%) [4]: 80%
- Population Pyknosed Nuclei (%) [4]: 20%
- Population Tubulin-Different-Phenotype (%) [4]: 59%
- Total Cell Count [4]: 327
- Population Apoptotic (%) [5]: 22%
- Population Fragmented Nuclei (%) [5]: 10%
- Population Healthy Nuclei (%) [5]: 78%
- Population Hoechst High Intensity Objects (%) [5]: 2%
- Population Membrane Permeable-Phenotype (%) [5]: 0%
- Population Mitochondria Different-Phenotype (%) [5]: 34%
- Population Mitotic Cells (%) [5]: 77%
- Population Normal (%) [5]: 97%
- Population Pyknosed Nuclei (%) [5]: 11%
- Population Tubulin-Different-Phenotype (%) [5]: 22%
- Total Cell Count [5]: 566
- Population Apoptotic (%) [6]: 43%
- Population Fragmented Nuclei (%) [6]: 11%
- Population Hoechst High Intensity Objects (%) [6]: 13%
- Population Mitochondria Different-Phenotype (%) [6]: 41%
- Population Mitotic Cells (%) [6]: 56%
- Population Normal (%) [6]: 86%
- Population Pyknosed Nuclei (%) [6]: 9%
- Population Tubulin-Different-Phenotype (%) [6]: 17%
- Total Cell Count [6]: 481
- Population Apoptotic (%) [7]: 29%
- Population Fragmented Nuclei (%) [7]: 10%
- Population Healthy Nuclei (%) [7]: 74%
- Population Hoechst High Intensity Objects (%) [7]: 8%
- Population Membrane Permeable-Phenotype (%) [7]: 0%
- Population Mitochondria Different-Phenotype (%) [7]: 55%
- Population Mitotic Cells (%) [7]: 70%
- Population Normal (%) [7]: 91%
- Population Pyknosed Nuclei (%) [7]: 15%
- Population Tubulin-Different-Phenotype (%) [7]: 49%
- Total Cell Count [7]: 472
- Population Apoptotic (%) [8]: 59%
- Population Fragmented Nuclei (%) [8]: 8%
- Population Healthy Nuclei (%) [8]: 71%
- Population Hoechst High Intensity Objects (%) [8]: 22%
- Population Mitochondria Different-Phenotype (%) [8]: 72%
- Population Mitotic Cells (%) [8]: 40%
- Population Normal (%) [8]: 77%
- Population Pyknosed Nuclei (%) [8]: 19%
- Population Tubulin-Different-Phenotype (%) [8]: 43%
- Total Cell Count [8]: 383
- Population Apoptotic (%) [9]: 23%
- Population Fragmented Nuclei (%) [9]: 14%
- Population Healthy Nuclei (%) [9]: 79%
- Population Hoechst High Intensity Objects (%) [9]: 1%
- Population Membrane Permeable-Phenotype (%) [9]: 1%
- Population Mitochondria Different-Phenotype (%) [9]: 19%
- Population Mitotic Cells (%) [9]: 76%
- Population Normal (%) [9]: 98%
- Population Pyknosed Nuclei (%) [9]: 5%
- Population Tubulin-Different-Phenotype (%) [9]: 14%
- Total Cell Count [9]: 932
- Population Apoptotic (%) [10]: 46%
- Population Hoechst High Intensity Objects (%) [10]: 3%
- Population Membrane Permeable-Phenotype (%) [10]: 0%
- Population Mitotic Cells (%) [10]: 53%
- Population Normal (%) [10]: 96%
- Population Pyknosed Nuclei (%) [10]: 6%
- Population Tubulin-Different-Phenotype (%) [10]: 12%
- Total Cell Count [10]: 676
- Population Apoptotic (%) [11]: 38%
- Population Fragmented Nuclei (%) [11]: 14%
- Population Healthy Nuclei (%) [11]: 76%
- Population Hoechst High Intensity Objects (%) [11]: 6%
- Population Membrane Permeable-Phenotype (%) [11]: 0%
- Population Mitochondria Different-Phenotype (%) [11]: 45%
- Population Mitotic Cells (%) [11]: 61%
- Population Normal (%) [11]: 93%
- Population Pyknosed Nuclei (%) [11]: 9%
- Population Tubulin-Different-Phenotype (%) [11]: 35%
- Total Cell Count [11]: 627
- Population Apoptotic (%) [12]: 60%
- Population Fragmented Nuclei (%) [12]: 15%
- Population Healthy Nuclei (%) [12]: 72%
- Population Hoechst High Intensity Objects (%) [12]: 16%
- Population Mitochondria Different-Phenotype (%) [12]: 53%
- Population Mitotic Cells (%) [12]: 40%
- Population Normal (%) [12]: 83%
- Population Pyknosed Nuclei (%) [12]: 12%
- Total Cell Count [12]: 539
